The term EC50 denotes the concentration at which the effect is half-maximal.

This note sets out measurements from ChEMBL document CHEMBL3232898, “Heterocyclic aminoparthenolide derivatives modulate G(2)-M cell cycle progression during Xenopus oocyte maturation” (Bioorg Med Chem Lett, 2014).

The test system of assay [1] is Oocyte. In words: Modulation of G2-M cell cycle progression in Xenopus oocytes assessed as delay time to germinal vesicle breakdown at 100 uM measured after overnight incubation in presence of progesterone. The assay is classed as functional, cell-based. Summed up:
(§1)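 Isolated Xenopus oocytes (20 per well) were incubated overnight with compound added from DMSO stock (100 µM starting concentration, 1% DMSO final). Next morning GVBD was scored by the appearance of a white spot on the animal pole. Oocytes without spots then received 2 µg/ml progesterone. Time to GVBD was expressed relative to the GVBD50 of DMSO controls, where 1.0 means no change, 2.0 means no maturation and 0.0 means spontaneous GVBD.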

Assay [2] deals with Oocyte. In words: Modulation of G2-M cell cycle progression in Xenopus oocytes assessed as effect on phenotype upon progression to GVBD during oocyte maturation in presence of progesterone. It counts as functional, cell-based. Summed up: as §1
Assay [3] relates to Oocyte. The assay can be described thus: Modulation of G2-M cell cycle progression in Xenopus oocytes assessed as acceleration of progesterone-stimulated maturation by measuring germinal vesicle breakdown after overnight incubation. The assay is classed as functional, cell-based. The conditions noted are these: Xenopus laevis. The method, boiled down:
as §1

The test system of assay [4] is Oocyte. In words: Modulation of G2-M cell cycle progression in Xenopus oocytes assessed as acceleration of progesterone-stimulated oocyte progression to germinal vesicle breakdown at 5 to 50 uM measured after overnight incubation relative to DMSO-treated control. It counts as functional. Summed up: as §1
In assay [5] the test system is Oocyte. The assay can be described thus: Modulation of G2-M cell cycle progression in Xenopus oocytes assessed as inhibition of progesterone-stimulated maturation by measuring germinal vesicle breakdown at 100 uM measured after overnight incubation. The assay is classed as functional, cell-based. Summed up:
as §1

Assay [6] has as its system Oocyte. In words: Modulation of G2-M cell cycle progression in Xenopus oocytes assessed as induction of oocyte progression to germinal vesicle breakdown by measuring appearance of white spot on animal pole after overnight incubation in absence of progesterone. It counts as functional, cell-based. Summed up:
as §1

Assay [7] has as its system Oocyte. In words: Modulation of G2-M cell cycle progression in Xenopus oocytes assessed as induction of spontaneous maturation by measuring germinal vesicle breakdown at 100 uM after overnight incubation in absence of progesterone. The assay is classed as functional, cell-based. Summed up: as §1
Assay [8] has as its system Xenopus. The assay can be described thus: Activation of CDK1/Cyclin B (MPF) in Xenopus oocytes assessed as retention of inhibitory phosphorylation of CDK1 at 100 uM measured prior to GVBD completion. The assay is classed as cell-based. Summed up:
(§2)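 Oocytes treated with compound or DMSO were lysed in NP40 buffer with sodium vanadate and protease inhibitors, clarified, run on 10% gels and blotted to nitrocellulose. Blots were blocked in 1% BSA/TBST and probed at 1:1000 with phospho-Cdc2 Tyr15 (inhibitory) and phospho-MAP kinase Thr202/Tyr204 (activating) antibodies, then HRP secondary with ECL detection.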

For assay [9], the system named is Xenopus. In words: Activation of progesterone-independent MAPK in Xenopus oocytes assessed as enzyme phosphorylation at 100 uM measured after GVBD completion. The assay is classed as cell-based. Summed up:
as §2

Assay [10] has as its system Xenopus. In words: Activation of progesterone-independent MAPK in Xenopus oocytes assessed as enzyme phosphorylation at 100 uM measured prior to GVBD completion. It counts as cell-based. Summed up:
as §2

For assay [11], the system named is Xenopus. The assay can be described thus: Activation of progesterone-independent MAPK in Xenopus oocytes assessed as de-phosphorylation of MPF at 100 uM measured after GVBD completion. It counts as cell-based. Summed up: as §2

Each structure is given as a SMILES string. Calls of active or inactive are those of the source. No cut-off for these calls is given here. Bounds are passed on as bounds.

On to `C/C1=C\CC[C@@]2(C)O[C@@H]2[C@H]2OC(=O)[C@@H](CNCCN3CCOCC3)[C@@H]2CC1`, for which the result in the assay with Oocyte [1] was Active.
With `C/C1=C\CC[C@@]2(C)O[C@@H]2[C@H]2OC(=O)[C@@H](Cn3ccnc3C)[C@@H]2CC1`, in the assay with Oocyte [2], the outcome was inactive.
The same measure, in the same setting: the same measure for `C/C1=C\CC[C@@]2(C)O[C@@H]2[C@H]2OC(=O)[C@@H](Cn3ccnc3)[C@@H]2CC1`: “inactive”.
Same read-out and setting: the entry for `C/C1=C\CC[C@@]2(C)O[C@@H]2[C@H]2OC(=O)[C@@H](Cn3cnc(C(F)(F)F)c3)[C@@H]2CC1` is “inactive”; for `C=C1C(=O)O[C@@H]2C3O[C@]3(C)CC/C=C(\C)CC[C@@H]12` (stereo not given in full) it is “inactive”; for `C/C1=C\CC[C@@]2(C)O[C@@H]2[C@H]2OC(=O)[C@@H](Cn3cnc(CO)c3)[C@@H]2CC1` it is “inactive”.
Regarding `CSc1nc(NC[C@@H]2C(=O)O[C@H]3[C@H]2CC/C(C)=C/CC[C@@]2(C)O[C@H]32)n[nH]1`, in the assay on Oocyte [2], the result was inactive.
The same measure, in the same setting: the same measure for `C/C1=C\CC[C@@]2(C)O[C@@H]2[C@H]2OC(=O)[C@@H](CN(C)C)[C@@H]2CC1`: “inactive”.
Turning to `C/C1=C\CC[C@@]2(C)O[C@@H]2[C@H]2OC(=O)[C@@H](CNCCCn3ccnc3)[C@@H]2CC1`, in the assay on Oocyte [3], the EC50 is less than 5 µM. Further, the “fold change (FC)” value with Oocyte [4] worked out at 2. Further, the inhibition entry in the assay with Oocyte [5] is “Active”.
As to `C/C1=C\CC[C@@]2(C)O[C@@H]2[C@H]2OC(=O)[C@@H](Cn3cnc([N+](=O)[O-])c3)[C@@H]2CC1`, the result in the assay with Oocyte [2] was inactive.
Take `C/C1=C\CC[C@@]2(C)O[C@@H]2[C@H]2OC(=O)[C@@H](CNCC3CCNCC3)[C@@H]2CC1`: in the assay on Oocyte [2], the outcome was inactive.
In the case of `C/C1=C\CC[C@@]2(C)O[C@@H]2[C@H]2OC(=O)[C@@H](CNc3nc4ccccc4[nH]3)[C@@H]2CC1`, the Activity result in the assay with Oocyte [6] is “Dose-dependent effect”. For the same compound, the outcome in the assay on Oocyte [7], in the assay on Xenopus [9], in the assay with Xenopus [10] and in the assay on Xenopus [11] was Active. In the assay with Xenopus [8], the outcome was inactive.
As to `C/C1=C\CC[C@@]2(C)O[C@@H]2[C@H]2OC(=O)[C@@H](CNCc3nc4ccccc4[nH]3)[C@@H]2CC1`, in the assay with Oocyte [2], the result was inactive.
